Assay outcomes: PubChem, Johns Hopkins Ion Channel Center
In the library only some 3.5% were active in any assay of this set; here they are far more common.
MrgX1 agonist – human MrgX1 receptor agonism, primary screen | Q96LB2 | MrgX1-HEK293 cells, Fluo-4 calcium fluorescence, agonist mode; stronger effect = higher value | B-score at 10 µM | 310,000 tested, 0.44% active | AID 588627;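 active means calcium response B-score plate-corrected fluorescence ratio at least 3 library SD, with starting fluorescence B-score inside 5 SD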
Target sequence (Q96LB2 whole entry, looked up): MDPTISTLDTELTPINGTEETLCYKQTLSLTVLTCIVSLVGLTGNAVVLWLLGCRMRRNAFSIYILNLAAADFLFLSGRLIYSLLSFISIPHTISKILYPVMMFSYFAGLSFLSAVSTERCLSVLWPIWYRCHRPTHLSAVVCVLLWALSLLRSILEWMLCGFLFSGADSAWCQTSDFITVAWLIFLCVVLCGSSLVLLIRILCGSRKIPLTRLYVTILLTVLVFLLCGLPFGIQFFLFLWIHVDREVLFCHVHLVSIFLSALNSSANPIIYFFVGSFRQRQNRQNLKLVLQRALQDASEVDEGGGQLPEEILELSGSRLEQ
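Test system: HEK293 cells stably expressing human MrgX1 receptor; Input: fifteen thousand cells per well; Dosing: compound delivered in addition one of three; Schedule: overnight seeding, then 1 h dark dye loading; Technique: Fluo-4 NW calcium fluorescence; Measure: B-scored fluorescence response ratio; Controls: positive and negative controls per plate.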
RGS4 act – RGS4 potentiation or activation. HEK293 M3R/inducible RGS4, carbachol calcium flux Fluo4; stronger effect = lower value. B-score at 10 µM. 310,000 tested, 0.92% active. AID 463111;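 active means B-score of the integrated calcium signal more than 4 SD below the library mean, with starting fluorescence not abnormally high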;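 further: negative B-score means reduced calcium response which marks RGS4 activation or potentiation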
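Test system: HEK293 cells with stable M3R and inducible RGS4; also added: carbachol at ECmax as muscarinic agonist stimulus; schedule: dye loading 30 min 37 °C, buffer rest 30 min RT; technique: kinetic calcium fluorescence imaging with Fluo4-AM dye, 2 µM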
MrgX1 antagonist – human MrgX1 receptor antagonism, primary screen. AID 588676. MRGX1-HEK293 calcium flux, Fluo-4, BAM8-22 antagonism; stronger effect = lower value. 310,000 tested, 1.3% active. B-score at 10 µM. Q96LB2;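 active means calcium-response B-score plate-corrected more than 3 library SD below zero, starting fluorescence within 5 deviations, no agonist response on first addition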;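 further: peak minus trough fluorescence over baseline after final BAM8-22 challenge near maximal dose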
RGS4 block – human RGS4 inhibition; P49798; HEK293 M3R/RGS4 inducible, Fluo-4 calcium flux; stronger effect = higher value; triggered by carbachol at its EC20; B-score at 10 µM; 310,000 tested, 0.45% active;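 active means B-score, a plate-corrected calcium signal, over three deviations above library mean, with baseline fluorescence within five deviations of library mean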;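 further: RGS4 expression induced by doxycycline in cells with stable M3 receptor; B-score is computed from the integrated fluorescence ratio over baseline after carbachol; higher B-score means a larger calcium signal and so more RGS4 inhibition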
Target sequence (P49798 whole entry, looked up): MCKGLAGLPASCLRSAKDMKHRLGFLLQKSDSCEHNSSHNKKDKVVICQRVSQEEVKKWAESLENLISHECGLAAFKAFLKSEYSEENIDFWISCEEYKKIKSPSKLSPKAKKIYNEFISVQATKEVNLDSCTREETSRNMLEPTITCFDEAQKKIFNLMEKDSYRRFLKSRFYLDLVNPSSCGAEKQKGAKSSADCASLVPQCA
MrgX1 allo act – allosterically activates human MrgX1 receptor signaling | Q96LB2 | MrgX1-HEK293, Fluo-4 calcium flux, FDSS; stronger effect = higher value | B-score at 10 µM | 310,000 tested, 0.63% active;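 active means plate-corrected calcium response at least 3 library SD above typical, normal starting fluorescence, not activating the receptor alone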;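 further: compound read alongside a low EC10 to EC30 dose of BAM8-22 agonist; peak minus trough fluorescence over baseline measured at the second addition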
* marks the source's active call; other numbers are inactive results; i = inactive; · = no result shown.

SMILES	MrgX1 agonist	RGS4 act	MrgX1 antagonist	RGS4 block	MrgX1 allo act
COC(=O)c1ccccc1NC(=S)NC(=O)c1ccccc1	i	i	i	i	i
Cc1ccc(-c2csc(=Nc3cccnc3)n2CCCN2CCCC2=O)cc1C	i	i	i	i	i
CCN(C(=O)COc1cc(=O)n(CC)c2ccccc12)c1cc(Cl)ccc1OC	i	i	i	i	i
O=C(CCSc1ccc(Cl)cc1)N1CCN(c2ccc(O)cc2)CC1	i	-7.2*	i	i	i
CC(=O)/C(=N\Nc1ccccc1)Sc1cccc2cccnc12	i	i	-4.7*	i	i
COc1cc(C(=O)NCCOc2cc(C)ccc2C(C)C)cc(OC)c1OC	i	i	-4.7*	i	i
Cc1ccc(NC(=O)C2CCCN2S(=O)(=O)c2ccc3c(c2)n(C)c(=O)c(=O)n3C)cc1C (centres undefined)	i	-7*	i	i	i
COc1ccc(CN=Cc2c(O)[nH]c3ccccc23)cc1	i	i	i	i	i
Cc1cccn2c(=O)c(C(=O)NC3CC(C)CC(C)(C)C3)c(O)nc12 (centres undefined)	i	-7.2*	i	i	i
Cc1cc(-c2nc(C)c(C(=O)NNS(=O)(=O)c3ccccc3)s2)no1	i	i	i	i	i
COc1ccc(-c2nn(C)c(=O)c3ccccc23)cc1CNC(=O)NC1CCCCC1	i	i	i	i	i
COc1ccc(C(=O)c2ccc(OC)c(OC)c2)cc1	i	i	-5*	i	i
O=C1Nc2ccccc2C1=Nc1ccc(F)cc1	i	i	i	i	i
CCN(CC)CCCN1C(=O)c2oc3ccccc3c(=O)c2C1c1cccs1 (centres undefined)	i	i	i	i	11*
COC(=O)c1[nH]c2cc(C)ccc2c1NC(=O)CN1CCCc2ccccc21	i	-7.3*	i	i	i
CC(C)(C)OC(=O)NCCCC1=CC2=CC(=O)C(C)(OC(=O)c3ccc(Cl)nc3)C(=O)C2=CO1 (centres undefined)	i	i	-5*	i	i
COCCn1c(=NC(=O)CSC(C)=O)sc2cc(F)ccc21	i	i	-9.3*	i	i
CCC1=NN2C(=N)/C(=C/c3c(C)nn(-c4ccccc4)c3Cl)C(=O)N=C2S1	30*	i	i	i	i
COc1ccc(Cl)cc1C(=O)NNC(=S)NC(=O)c1cc(-c2ccccc2)nc2ccccc12	i	-9.8*	-6.5*	i	i
CCOC(=O)N1CCC(NC(=O)C2CCCN(S(=O)(=O)c3cccc4nsnc34)C2)CC1 (centres undefined)	i	i	i	i	i
Cc1ccc(NS(=O)(=O)c2ccc(C(=O)N3CCC3)cc2)cc1	i	i	i	i	i
COc1cc(/C=C2\NC(=S)N(C)C2=O)ccc1O	i	i	i	i	i
CCOC(=O)COn1c(=O)c(-c2ccco2)[n+]([O-])c2ccccc21	i	i	i	i	i
COc1ccc(OC(C)C(=O)Nc2ccccc2C(F)(F)F)cc1 (centres undefined)	i	i	i	i	i
CC(=O)Nc1scc(C)c1-c1nc2ccccc2s1	i	i	i	i	i
SMILES	MrgX1 agonist	RGS4 act	MrgX1 antagonist	RGS4 block	MrgX1 allo act
COc1cc(/C=C/C(=O)c2ccc3c(c2)OCCO3)cc(Br)c1OCC(=O)N(C)C	i	i	-5.6*	i	i
COc1ccc(-c2c[n+]3c(n2-c2ccccc2)SCC3)cc1	i	-8.5*	i	i	i
Cc1ccc(C(=O)C(=O)c2ccc(C)c(N)c2)cc1N	i	i	i	i	i
Cc1ccc(C(=O)Nc2c(N)nc(SCC(=O)Nc3cc(C)on3)[nH]c2=O)cc1	i	i	-6.4*	i	i
O=C1C(=O)N(CCN2CCOCC2)C(c2ccc([N+](=O)[O-])cc2)/C1=C(/O)c1ccc2c(c1)OCO2 (centres undefined)	i	i	i	i	i
Fc1ccccc1-c1nc2c(s1)CCc1onc(-c3ccc(Br)cc3)c1-2	i	i	-5.4*	i	i
Cc1ccccc1C(=O)NNC(=O)c1ccc(F)cc1	i	i	-7.1*	i	i
O=C1CC(c2ccccc2)CC(O)=C1C=NCc1ccncc1 (centres undefined)	i	i	-6.4*	i	i
CC(C)(C)N1CC(C(=O)Nc2ccc(S(=O)(=O)N3CCCCC3)cc2)CC1=O (centres undefined)	i	i	i	i	i
COc1ccc(Nc2nc(-c3cccc(OC)c3O)nc3ccccc23)cc1	i	-7.6*	i	i	i
COc1ccc(N/C=C/c2nc(SC)nnc2C)cc1	i	i	i	i	i
O=C(N/N=C/c1cc(Br)c(O)c(Br)c1)c1cc2c(ccc3ccccc32)o1	i	-7.3*	i	i	i
CCOc1ccc(Cc2nnc(SCC(=O)Nc3ccccc3)n(N)c2=O)cc1	i	i	i	i	i
O=C(N/N=C/c1ccc(F)cc1)c1cccc(NC(=O)c2ccc(F)cc2)c1	i	-7.3*	i	i	i
O=C(CN1C(=O)S/C(=C\c2ccccn2)C1=O)Nc1ccccc1	i	i	i	i	i
COc1ccc(Nc2nc(-c3cccs3)nc3ccccc23)cc1S(=O)(=O)N1CCOCC1	i	-7.3*	i	i	i
CC(=O)NC(=S)Nc1ccc(S(=O)(=O)N(C)Cc2ccccc2)cc1	i	i	i	i	i
CC1CN(C(=O)COC(=O)c2cc(Cl)ccc2[N+](=O)[O-])CC(C)O1 (centres undefined)	i	i	-4.8*	i	i
C(=C\c1ccccc1)/C=N/Nc1nc2ccccc2s1	i	i	i	i	i
O=C(NC(=S)NNC(=O)c1ccccc1[N+](=O)[O-])c1ccccc1	i	i	i	i	9.7*
COc1ccc(CN(C)CC(=O)Nc2ccccc2-c2ccccc2)c(OC)c1	i	i	i	i	i
CC(C)NC(=S)N1CCN(Cc2ccc3c(c2)OCO3)CC1	i	i	i	i	i
CCc1ccc(OCC(=O)NNC(=O)Cc2c(F)cccc2Cl)cc1	i	i	-6.9*	i	i
CC(=O)NC(=S)NNC(=O)C(c1ccccc1)c1ccccc1	i	i	i	i	12*
